Assay outcomes from PubChem BioAssay.
The list is not random: actives were taken first. Their share in the collection is about 2.1%.
RanGTP-Impb inh – inhibitors of RanGTP-importin-beta interaction, primary screen, biochemical, FRET, CFP-Ran, YFP-importin-beta, homogeneous | Ran GTPase (GTP-bound) - importin-beta complex | cell-free CFP-Ran/YFP-importin-beta FRET ratio | inhibition, % (test concentration not listed) | hit rate 1.1% among 300,000 | AID 2216, 2009;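 active means more than half of the replicate wells show a fall in the fluorescence ratio signal beyond about 16%, limit read from the data, passing the limit was not always enough; inconclusive means exactly half of the replicate wells pass the set limit; inactive means fewer than half of replicates pass the limit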
Runt-SMMHC FRET – inhibitors of RUNX1 Runt–CBFb-SMMHC binding, primary screen, biochemical, FRET, Cerulean-Runt, Venus-CBFb-SMMHC, uHTS; AID 1434, 2008; Runt-related transcription factor 1 (Homo sapiens) + Core-binding factor subunit beta …; hit rate 0.74% among 220,000; inhibition, % at 20 µM; Cerulean-Runt/Venus-CBFb-SMMHC FRET ratio 530/480, 1 h;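 active means mean inhibition across duplicate retests at 20 µM reaching about 50%, limit read from the data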;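 further: inhibitors lower the FRET ratio by blocking Runt binding to CBFb-SMMHC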
Target sequence (Q01196 whole entry, looked up): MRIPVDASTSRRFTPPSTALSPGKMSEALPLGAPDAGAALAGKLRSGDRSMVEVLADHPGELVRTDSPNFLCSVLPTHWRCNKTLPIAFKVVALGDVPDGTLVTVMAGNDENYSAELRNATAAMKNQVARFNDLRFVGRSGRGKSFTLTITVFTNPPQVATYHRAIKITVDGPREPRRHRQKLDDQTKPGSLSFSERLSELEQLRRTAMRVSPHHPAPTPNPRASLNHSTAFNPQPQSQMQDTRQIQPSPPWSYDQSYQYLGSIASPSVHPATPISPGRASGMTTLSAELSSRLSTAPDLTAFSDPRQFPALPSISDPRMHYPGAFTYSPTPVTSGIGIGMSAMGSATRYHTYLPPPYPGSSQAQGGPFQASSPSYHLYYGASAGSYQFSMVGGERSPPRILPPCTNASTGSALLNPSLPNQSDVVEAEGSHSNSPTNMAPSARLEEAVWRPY
Target sequence (Q13951 whole entry, looked up): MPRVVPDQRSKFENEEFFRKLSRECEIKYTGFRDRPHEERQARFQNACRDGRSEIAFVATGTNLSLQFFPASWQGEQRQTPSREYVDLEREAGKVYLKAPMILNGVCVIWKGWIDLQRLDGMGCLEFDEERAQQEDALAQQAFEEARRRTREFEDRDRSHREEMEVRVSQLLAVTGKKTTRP
Runt-CBFb FRET – inhibitors of RUNX1 Runt–CBFb binding, primary screen, biochemical, FRET, Cerulean-Runt, Venus-CBFb, uHTS; Cerulean-Runt/Venus-CBFb FRET ratio 530/480, 1 h; hit rate 0.46% among 220,000; inhibition, % at 20 µM; Runt-related transcription factor 1 (Homo sapiens) + Core-binding factor subunit beta …;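 active means inhibition over about 50% at 20 µM in the single-dose screen, limit read from the data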
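Assay system: Cerulean-Runt domain fusion protein, energy donor; Signal: fluorescence energy transfer, 422 nm excitation, 530/480 nm emission; Timing: 1 h compound exposure, room temperature; Control set: unlabeled CBFb; Medium: Tris buffer pH 7.5 with salts and BSA; Compound: single test concentration of 20 µM, 1% DMSO final; Probe or stimulus: Venus-CBFb 100 nM.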
p-CIP stab down – p/CIP-EGFP fusion destabilizers, primary screen, fluorescence, F442A cells; 16 h; decrease of EGFP signal, % at 10 µM; hit rate 0.01% among 290,000; AID 1984, 2009;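 active means EGFP signal decrease of at least 30% at 10 µM or well 3 SD below plate mean, unless failing retest; inactive means the rest, including hits failing retest or dose response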
Hck Nef HTS – inhibitors of Nef-activated human Hck kinase, primary screen, biochemical, Z-Lyte FRET, 384-well, Hck-YEEI; inhibition, % at 20 µM; Tyrosine-protein kinase HCK (Homo sapiens), P08631; hit rate 0.68% among 220,000; AID 463187, 2010; Recombinant Hck-YEEI plus Nef, Z-Lyte FRET kinase assay;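 active means Hck-Nef kinase inhibition above about 50%, limit read from the data; inactive means inhibition below that limit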
DSG3 Ab inh – inhibitors of pemphigus antibody binding to DSG3, primary screen, biochemical, bead-based, flow cytometry, scFv-GFP; binding (percent of control), % at 10 µM; DSG3-coupled beads, scFv-anti-DSG3-GFP binding; active compounds read low; hit rate 0.48% among 310,000;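 active means binding more than 3 SD below its plate's average and above zero; inconclusive means below that plate limit but binding exactly zero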;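 further: hits lower antibody fragment binding to DSG3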
Runt-CBFb TRFRET – inhibitors of RUNX1 Runt–CBFb binding, biochemical, TR-FRET. shares compounds with Runt-CBFb FRET. inhibition, % at 20 µM. AID 1502, 2009. hit rate 20% among 480. TR-FRET RUNX1 Runt domain-CBFb binding; in the data active means inhibition above about 40%
YIC FRET counter – YIC intramolecular FRET probe signal interference, dose response, counter-screen for RanGTP-importin-beta inhibitor project, biochemical, fluorescence FRET; IC50, µM; shares compounds with RanGTP-Impb inh; hit rate 40% among 1,000; Purified YIC probe, intramolecular FRET ratio YFP/CFP;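 active means fitted half-maximal inhibitory concentration no more than tenfold above the top dose tested; inconclusive means flat fit with 30 to 70% activity, or poor fit; inactive means half-maximal concentration beyond tenfold above the top dose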
Numbers stand for hits; n = inactive; u = inconclusive; x = no result given.

SMILES	RanGTP-Impb inh	Runt-SMMHC FRET	Runt-CBFb FRET	p-CIP stab down	Hck Nef HTS	DSG3 Ab inh	Runt-CBFb TRFRET	YIC FRET counter
COc1ccc(OC)c2c1C(=O)C(Cl)=C(Cl)C2=O	n	66.2	67.9	n	n	n	n	x
CN(/N=C/c1ccc(-c2ccc([N+](=O)[O-])cc2)o1)c1ccccc1	n	x	x	n	x	n	x	x
COc1ccc(-c2c(C)sc(NC(=O)c3ccnn3C)c2C#N)cc1	25.4	n	57.2	n	n	n	n	n
CC1(C)NC(=O)N(CC(=O)N2CCN(S(=O)(=O)c3ccccc3C(F)(F)F)CC2)C1=O	x	x	x	x	x	n	x	x
CS(=O)(=O)Nc1ccccc1C(=O)Nc1cc(Cl)cc(Cl)c1	n	n	n	n	n	n	x	x
COc1ccc(-c2nc(=S)[nH][nH]2)cc1OC	n	n	51.4	n	n	n	n	x
CC(C)(C)c1nn(-c2ccccc2)c2[nH]c(=O)c(CNc3ccc4c(c3)OCCO4)cc12	n	n	n	n	n	n	x	x
O=C(Cn1c2ccccc2c(=O)c2ccccc21)N/N=C/c1ccc(N2CCCC2)c([N+](=O)[O-])c1	28.4	132.9	75.5	n	n	n	n	n
Cc1cc(Nc2ccccc2)c2c([N+](=O)[O-])ccc(C)c2n1	u	n	n	n	n	n	x	x
CN1CCN(C(=S)C(=O)Nc2ccc(Br)cc2)CC1	n	n	54.9	n	n	n	n	x
Cc1ccccc1N=Cc1cc2c(cc1O)OC(N)=C(C#N)C2c1ccccc1 (configuration not stated)	30.4	108.8	71.1	n	n	n	n	x
CCn1nc(NC(=O)c2ccccn2)c2cc3cccc(C)c3nc21	37.9	n	59.6	n	n	u	n	0.862
CC(C)OC(=O)c1c(N)n(CCCN2CCOCC2)c2nc3ccccc3nc12	25.4	83.8	65.1	n	n	n	n	31.3
Cc1ccc(C(=O)NNc2c3ccccc3nc3ccccc23)cc1	39.2	n	73.0	n	n	n	n	n
Cc1ccc(N=Cc2cc3c(cc2O)OC(N)=C(C#N)C3c2ccccc2)cc1 (configuration not stated)	43.2	116.6	79.0	n	n	n	n	n
O=C1CC(N2CCC(O)(c3ccc(Cl)cc3)CC2)C(=O)N1Cc1ccc(N2CCCC2=O)cc1 (configuration not stated)	n	n	66.3	n	n	x	n	x
COC(=O)N/N=C/c1cc(C)n(-c2ccccc2)c1C	n	n	n	n	n	n	x	x
O=C(NCC(F)(F)F)c1ccc(S(=O)(=O)N2CCN(C(=O)C3CCCO3)CC2)cc1 (configuration not stated)	x	x	x	x	x	n	x	x
CC(C)CN(C(=O)COC(=O)c1ccc2c(c1)OCO2)c1c(N)n(Cc2ccccc2)c(=O)[nH]c1=O	n	x	x	x	x	n	x	x
COC(=O)C1=C(C)NC2=C(C(=O)CCC2)C1c1cccc(C)n1 (configuration not stated)	19.0	132.4	60.3	n	n	n	n	31.2
CC(=NNC(=S)Nc1ccc(C)cc1)c1ccccn1	x	x	x	x	x	n	x	x
CCCCc1cc(=O)oc2c(CN(CC)CC)c(O)c(Cl)cc12	u	150.2	74.9	n	154.6	n	n	x
C/C(=N\NC(=O)c1ccncc1)c1cc2ccccc2oc1=O	n	n	n	n	n	n	x	x
CC(C)COC(=O)C(C#N)c1nc2ccccc2nc1N1CCN(Cc2ccccc2)CC1 (configuration not stated)	u	n	n	n	n	n	x	x
COCC(C)OC(=O)c1c(N)n(CC(C)C)c2nc3ccccc3nc12 (configuration not stated)	21.3	125.9	62.6	n	n	n	n	25.6
SMILES	RanGTP-Impb inh	Runt-SMMHC FRET	Runt-CBFb FRET	p-CIP stab down	Hck Nef HTS	DSG3 Ab inh	Runt-CBFb TRFRET	YIC FRET counter
COc1ccc(N2CCN(Cc3cc(=O)c(OCC(=O)NC4CCCC4)co3)CC2)cc1	n	x	x	x	x	n	x	x
CCC12OC(=N)C(C#N)(C1C)C(C#N)(C#N)C(c1ccccc1)O2 (configuration not stated)	21.3	88.0	58.0	n	n	n	41.0	x
CCOCCCNC(=S)NCCNc1nc2c(C)cccc2cc1C#N	20.7	92.6	68.3	n	n	n	n	32
COc1ccc(CCNC(=O)c2ccccc2C(=O)NCCc2ccc(OC)cc2)cc1	n	x	x	x	x	n	x	x
CC1CCCN(S(=O)(=O)c2cccc(C(=O)NCC3CCCO3)c2)C1 (configuration not stated)	x	x	x	x	x	n	x	x
CSc1sc(C(=O)N(C)C)c2c1S(=O)(=O)N(C)c1ccccc1-2	n	n	n	n	n	n	x	x
C=CCn1c(N)c(C(=O)OC(C)CC)c2nc3ccccc3nc21 (configuration not stated)	34.8	122.9	66.0	n	n	n	n	22.1
CN1CCc2c(sc(NC(=O)c3cc4cc([N+](=O)[O-])ccc4s3)c2C(N)=O)C1	n	n	n	n	n	x	x	x
O=C(CN1C(=O)C(=O)N(Cc2ccccc2)C1=O)Nc1ccc(F)c(Cl)c1	n	n	n	n	n	n	x	x
O=c1[nH]c2ccccc2c(O)c1O	n	57.4	59.3	n	n	x	n	x
O=C(Nc1ccccc1)Oc1cccc(Br)c1	n	n	n	n	n	n	x	x
N#Cc1c(N)n(-c2cccc(O)c2)c2nc3ccccc3nc12	26.5	101.5	72.8	n	72.4	n	n	x
CCCn1nc(C(=O)Nc2nc3ccccc3[nH]2)c2ccccc2c1=O	n	n	n	n	n	n	x	x
O=C(Oc1c(Br)cc(C(=S)N2CCOCC2)cc1Br)c1ccc(Cl)cc1	17.5	n	50.1	n	n	n	n	n
